Laboratory results published in ChEMBL document CHEMBL1955823, “Imidazo[1,2-a]pyrazines as novel PI3K inhibitors” (Bioorg Med Chem Lett, 2012).

Experiments:
[1] = target: Dual specificity tyrosine-phosphorylation-regulated kinase 1A (Homo sapiens) (UniProt Q13627); assay: Inhibition of DYRK1A at 5 to 10 uM
[2] = target: PI3-kinase p110-alpha/p85-alpha (Homo sapiens, UniProt P42336); assay: Inhibition of PI3K p110alpha/p85alpha-mediated AKT1 phosphorylation at Ser473 in human U2OS cells; assay type: cell-based
Outline: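 Endogenous phospho-Akt1 (Ser473) measured in U2OS osteosarcoma cells kept in 0.1% FBS and then serum-stimulated; read-out by cell-based ELISA with femto chemiluminescent substrate.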

[3] = target: Mast/stem cell growth factor receptor Kit (Homo sapiens) (UniProt P10721); assay: Inhibition of KIT at 5 to 10 uM
[4] = target: Insulin-like growth factor 1 receptor (Homo sapiens) (UniProt P08069); assay: Inhibition of IGF1-R at 5 to 10 uM
[5] = target: T1, Inhibitor of nuclear factor kappa-B kinase subunit beta (Homo sapiens) (UniProt O14920); assay: Inhibition of IKK-beta at 5 to 10 uM
T1 sequence (whole entry): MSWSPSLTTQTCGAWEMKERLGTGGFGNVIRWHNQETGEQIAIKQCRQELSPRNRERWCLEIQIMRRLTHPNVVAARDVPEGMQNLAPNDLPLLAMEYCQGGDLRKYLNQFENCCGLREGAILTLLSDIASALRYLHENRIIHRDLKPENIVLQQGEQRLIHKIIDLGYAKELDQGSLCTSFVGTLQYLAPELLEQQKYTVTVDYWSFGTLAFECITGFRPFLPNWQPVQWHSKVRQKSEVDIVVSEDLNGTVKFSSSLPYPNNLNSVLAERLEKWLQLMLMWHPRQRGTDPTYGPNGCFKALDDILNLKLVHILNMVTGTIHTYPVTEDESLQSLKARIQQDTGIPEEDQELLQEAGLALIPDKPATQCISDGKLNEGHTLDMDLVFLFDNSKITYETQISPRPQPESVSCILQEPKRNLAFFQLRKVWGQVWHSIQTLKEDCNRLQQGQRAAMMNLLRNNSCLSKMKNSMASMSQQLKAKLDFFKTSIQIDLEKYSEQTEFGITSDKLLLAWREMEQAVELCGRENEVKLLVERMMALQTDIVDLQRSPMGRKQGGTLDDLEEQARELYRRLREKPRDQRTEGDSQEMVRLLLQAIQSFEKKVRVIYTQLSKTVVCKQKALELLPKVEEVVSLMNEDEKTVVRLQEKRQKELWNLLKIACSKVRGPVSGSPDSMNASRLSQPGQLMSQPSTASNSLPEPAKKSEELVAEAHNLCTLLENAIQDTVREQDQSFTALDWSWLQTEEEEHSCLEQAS

[6] = target: T2, Serine/threonine-protein kinase Sgk1 (Homo sapiens) (UniProt O00141); assay: Inhibition of SGK1 at 5 to 10 uM
T2 sequence (whole entry): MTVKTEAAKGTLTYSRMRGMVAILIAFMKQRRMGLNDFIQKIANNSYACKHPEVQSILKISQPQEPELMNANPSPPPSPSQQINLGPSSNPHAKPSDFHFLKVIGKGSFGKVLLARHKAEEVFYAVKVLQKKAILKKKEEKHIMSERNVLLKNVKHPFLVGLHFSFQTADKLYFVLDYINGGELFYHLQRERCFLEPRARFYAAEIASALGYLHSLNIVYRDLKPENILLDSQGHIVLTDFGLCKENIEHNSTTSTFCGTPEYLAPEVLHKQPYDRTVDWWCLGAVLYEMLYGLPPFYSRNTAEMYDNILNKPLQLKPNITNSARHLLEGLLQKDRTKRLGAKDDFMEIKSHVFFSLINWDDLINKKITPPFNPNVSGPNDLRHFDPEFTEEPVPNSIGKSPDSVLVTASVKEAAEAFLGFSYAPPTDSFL

[7] = target: PI3K p110 beta/p85 alpha (Homo sapiens, UniProt P42338); assay: Inhibition of human PI3K p110beta/p85alpha; assay type: protein-complex assay; details: read-out: Ki(app)
[8] = target: T3, Serine/threonine-protein kinase 4 (Homo sapiens) (UniProt Q13043); assay: Inhibition of MST1 at 5 to 10 uM
T3 sequence (whole entry): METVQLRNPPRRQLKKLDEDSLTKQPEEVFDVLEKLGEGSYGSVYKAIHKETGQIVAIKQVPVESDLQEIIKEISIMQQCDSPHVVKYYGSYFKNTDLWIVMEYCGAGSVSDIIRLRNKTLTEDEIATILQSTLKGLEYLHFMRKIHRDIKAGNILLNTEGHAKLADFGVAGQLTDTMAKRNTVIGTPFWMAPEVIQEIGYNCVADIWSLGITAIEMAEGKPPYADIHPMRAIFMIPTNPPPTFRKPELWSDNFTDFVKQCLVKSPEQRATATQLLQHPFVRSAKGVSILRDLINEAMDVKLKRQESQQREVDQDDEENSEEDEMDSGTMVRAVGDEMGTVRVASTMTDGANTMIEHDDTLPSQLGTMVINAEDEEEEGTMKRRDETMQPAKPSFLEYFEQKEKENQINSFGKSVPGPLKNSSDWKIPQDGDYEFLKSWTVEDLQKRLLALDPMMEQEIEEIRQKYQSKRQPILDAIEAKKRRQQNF

[9] = target: Hepatocyte growth factor receptor (Homo sapiens) (UniProt P08581); assay: Inhibition of MET at 5 to 10 uM
[10] = target: RAC-alpha serine/threonine-protein kinase (Homo sapiens) (UniProt P31749); assay: Inhibition of AKT1 at 5 to 10 uM
[11] = target: Mitogen-activated protein kinase 8 (Homo sapiens) (UniProt P45983); assay: Inhibition of JNK1 at 5 to 10 uM
[12] = target: Insulin receptor (Homo sapiens) (UniProt P06213); assay: Inhibition of INS-R at 5 to 10 uM
[13] = target: Serine/threonine-protein kinase pim-1 (Homo sapiens) (UniProt P11309); assay: Inhibition of PIM1 at 5 to 10 uM
[14] = target: Epidermal growth factor receptor (Homo sapiens) (UniProt P00533); assay: Inhibition of EGF-R at 5 to 10 uM
[15] = target: Focal adhesion kinase 1 (Homo sapiens) (UniProt Q05397); assay: Inhibition of FAK at 5 to 10 uM
[16] = target: Serine/threonine-protein kinase PAK 1 (Homo sapiens) (UniProt Q13153); assay: Inhibition of PAK1 at 5 to 10 uM
Chain of Serine/threonine-protein kinase PAK 1 (Homo sapiens) (Q13153 whole entry): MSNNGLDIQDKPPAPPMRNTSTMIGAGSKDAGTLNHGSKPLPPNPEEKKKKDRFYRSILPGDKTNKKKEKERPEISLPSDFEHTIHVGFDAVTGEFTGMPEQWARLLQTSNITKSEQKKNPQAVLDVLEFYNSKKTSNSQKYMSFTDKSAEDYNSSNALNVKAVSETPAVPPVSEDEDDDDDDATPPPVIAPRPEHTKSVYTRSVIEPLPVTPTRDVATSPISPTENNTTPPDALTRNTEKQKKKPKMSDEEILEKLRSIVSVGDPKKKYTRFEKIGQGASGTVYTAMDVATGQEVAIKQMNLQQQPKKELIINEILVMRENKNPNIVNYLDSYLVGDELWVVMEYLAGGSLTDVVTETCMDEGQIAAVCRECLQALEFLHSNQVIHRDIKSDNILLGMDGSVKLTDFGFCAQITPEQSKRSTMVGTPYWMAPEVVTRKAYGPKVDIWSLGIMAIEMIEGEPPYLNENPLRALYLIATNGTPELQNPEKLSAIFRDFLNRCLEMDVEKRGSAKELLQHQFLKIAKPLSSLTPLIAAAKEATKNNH

Chain of Insulin-like growth factor 1 receptor (Homo sapiens) (P08069 31-736 limits assumed): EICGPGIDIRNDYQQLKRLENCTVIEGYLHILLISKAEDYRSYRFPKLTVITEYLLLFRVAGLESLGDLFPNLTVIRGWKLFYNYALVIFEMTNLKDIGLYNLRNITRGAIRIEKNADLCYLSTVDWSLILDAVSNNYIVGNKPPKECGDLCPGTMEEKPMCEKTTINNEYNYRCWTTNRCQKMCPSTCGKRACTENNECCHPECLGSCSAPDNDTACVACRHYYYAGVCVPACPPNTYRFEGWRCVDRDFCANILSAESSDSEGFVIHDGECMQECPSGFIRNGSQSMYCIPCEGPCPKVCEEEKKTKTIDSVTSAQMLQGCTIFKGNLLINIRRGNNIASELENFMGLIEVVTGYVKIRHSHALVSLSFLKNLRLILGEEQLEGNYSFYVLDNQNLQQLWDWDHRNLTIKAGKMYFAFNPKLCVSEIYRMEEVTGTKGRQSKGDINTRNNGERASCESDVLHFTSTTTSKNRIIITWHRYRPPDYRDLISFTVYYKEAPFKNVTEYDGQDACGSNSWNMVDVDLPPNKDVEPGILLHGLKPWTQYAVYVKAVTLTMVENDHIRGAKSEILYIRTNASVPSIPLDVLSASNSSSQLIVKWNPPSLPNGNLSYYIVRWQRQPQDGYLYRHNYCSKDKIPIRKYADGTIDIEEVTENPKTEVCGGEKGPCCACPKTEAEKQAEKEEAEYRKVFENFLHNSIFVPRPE
Chain of Insulin-like growth factor 1 receptor (Homo sapiens) (P08069 741-1367 limits assumed): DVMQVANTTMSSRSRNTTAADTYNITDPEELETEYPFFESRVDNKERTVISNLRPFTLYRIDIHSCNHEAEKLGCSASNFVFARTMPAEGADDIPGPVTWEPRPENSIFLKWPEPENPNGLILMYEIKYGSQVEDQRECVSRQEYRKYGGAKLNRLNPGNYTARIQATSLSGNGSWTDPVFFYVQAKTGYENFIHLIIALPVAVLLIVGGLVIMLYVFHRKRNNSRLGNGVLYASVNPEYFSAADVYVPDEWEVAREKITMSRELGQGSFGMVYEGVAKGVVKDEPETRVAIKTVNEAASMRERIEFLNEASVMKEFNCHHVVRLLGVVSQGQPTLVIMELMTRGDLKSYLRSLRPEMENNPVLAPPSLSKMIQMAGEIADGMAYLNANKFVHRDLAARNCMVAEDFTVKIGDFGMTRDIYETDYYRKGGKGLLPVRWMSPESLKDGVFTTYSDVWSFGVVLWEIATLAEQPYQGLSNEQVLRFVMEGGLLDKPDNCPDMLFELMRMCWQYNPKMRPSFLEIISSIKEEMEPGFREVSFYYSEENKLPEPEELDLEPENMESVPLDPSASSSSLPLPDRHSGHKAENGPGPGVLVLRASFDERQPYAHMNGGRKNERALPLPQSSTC
Chain of Focal adhesion kinase 1 (Homo sapiens) (Q05397 2-1052 limits assumed): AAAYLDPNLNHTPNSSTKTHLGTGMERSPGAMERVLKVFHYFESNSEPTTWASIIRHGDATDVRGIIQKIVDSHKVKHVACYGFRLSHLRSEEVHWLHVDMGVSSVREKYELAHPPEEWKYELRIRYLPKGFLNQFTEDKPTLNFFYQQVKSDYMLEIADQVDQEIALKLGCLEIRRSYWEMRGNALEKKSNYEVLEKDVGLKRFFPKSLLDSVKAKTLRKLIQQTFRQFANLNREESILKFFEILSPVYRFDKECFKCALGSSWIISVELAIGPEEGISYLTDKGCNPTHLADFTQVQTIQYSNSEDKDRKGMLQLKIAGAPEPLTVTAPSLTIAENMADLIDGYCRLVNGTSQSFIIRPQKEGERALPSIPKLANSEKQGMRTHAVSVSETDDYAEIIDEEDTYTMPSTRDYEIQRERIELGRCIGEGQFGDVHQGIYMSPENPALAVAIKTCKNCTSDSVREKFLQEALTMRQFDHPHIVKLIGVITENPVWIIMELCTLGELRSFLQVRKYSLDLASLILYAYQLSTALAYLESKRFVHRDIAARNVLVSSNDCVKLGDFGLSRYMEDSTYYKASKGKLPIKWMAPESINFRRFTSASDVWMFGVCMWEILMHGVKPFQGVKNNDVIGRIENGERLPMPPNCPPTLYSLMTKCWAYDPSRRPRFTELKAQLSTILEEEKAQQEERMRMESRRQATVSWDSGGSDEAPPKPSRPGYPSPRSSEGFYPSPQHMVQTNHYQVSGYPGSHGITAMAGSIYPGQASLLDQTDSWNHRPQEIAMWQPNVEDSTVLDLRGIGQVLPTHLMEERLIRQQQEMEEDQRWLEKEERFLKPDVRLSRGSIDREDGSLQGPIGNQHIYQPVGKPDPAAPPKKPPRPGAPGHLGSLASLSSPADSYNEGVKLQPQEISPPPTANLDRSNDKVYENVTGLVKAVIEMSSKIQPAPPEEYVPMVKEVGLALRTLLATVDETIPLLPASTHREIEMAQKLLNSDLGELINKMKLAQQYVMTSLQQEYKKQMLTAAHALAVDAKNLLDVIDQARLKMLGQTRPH
Chain of Serine/threonine-protein kinase pim-1 (Homo sapiens) (P11309 whole entry, looked up): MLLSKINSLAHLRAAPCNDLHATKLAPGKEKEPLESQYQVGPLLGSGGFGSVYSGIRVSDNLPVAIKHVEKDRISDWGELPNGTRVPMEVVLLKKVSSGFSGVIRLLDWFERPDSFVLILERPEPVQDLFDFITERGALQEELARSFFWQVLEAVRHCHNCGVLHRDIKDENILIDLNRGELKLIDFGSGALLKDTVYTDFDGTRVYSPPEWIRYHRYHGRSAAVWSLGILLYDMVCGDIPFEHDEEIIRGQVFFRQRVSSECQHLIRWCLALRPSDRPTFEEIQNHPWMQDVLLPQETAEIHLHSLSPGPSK
Chain of RAC-alpha serine/threonine-protein kinase (Homo sapiens) (P31749 whole entry): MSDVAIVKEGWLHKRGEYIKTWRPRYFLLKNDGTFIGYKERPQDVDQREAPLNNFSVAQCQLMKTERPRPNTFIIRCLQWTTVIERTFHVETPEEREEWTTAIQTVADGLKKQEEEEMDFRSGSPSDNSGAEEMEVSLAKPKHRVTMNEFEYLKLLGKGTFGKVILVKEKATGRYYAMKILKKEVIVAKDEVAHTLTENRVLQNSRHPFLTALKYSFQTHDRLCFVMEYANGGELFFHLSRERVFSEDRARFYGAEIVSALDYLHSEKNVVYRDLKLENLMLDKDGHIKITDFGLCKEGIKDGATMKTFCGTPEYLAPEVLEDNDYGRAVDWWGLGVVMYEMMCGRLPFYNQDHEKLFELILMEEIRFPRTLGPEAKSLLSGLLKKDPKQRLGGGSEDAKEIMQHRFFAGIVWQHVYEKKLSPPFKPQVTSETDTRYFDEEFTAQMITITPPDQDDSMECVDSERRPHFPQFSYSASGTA
Chain of Mast/stem cell growth factor receptor Kit (Homo sapiens) (P10721 whole entry): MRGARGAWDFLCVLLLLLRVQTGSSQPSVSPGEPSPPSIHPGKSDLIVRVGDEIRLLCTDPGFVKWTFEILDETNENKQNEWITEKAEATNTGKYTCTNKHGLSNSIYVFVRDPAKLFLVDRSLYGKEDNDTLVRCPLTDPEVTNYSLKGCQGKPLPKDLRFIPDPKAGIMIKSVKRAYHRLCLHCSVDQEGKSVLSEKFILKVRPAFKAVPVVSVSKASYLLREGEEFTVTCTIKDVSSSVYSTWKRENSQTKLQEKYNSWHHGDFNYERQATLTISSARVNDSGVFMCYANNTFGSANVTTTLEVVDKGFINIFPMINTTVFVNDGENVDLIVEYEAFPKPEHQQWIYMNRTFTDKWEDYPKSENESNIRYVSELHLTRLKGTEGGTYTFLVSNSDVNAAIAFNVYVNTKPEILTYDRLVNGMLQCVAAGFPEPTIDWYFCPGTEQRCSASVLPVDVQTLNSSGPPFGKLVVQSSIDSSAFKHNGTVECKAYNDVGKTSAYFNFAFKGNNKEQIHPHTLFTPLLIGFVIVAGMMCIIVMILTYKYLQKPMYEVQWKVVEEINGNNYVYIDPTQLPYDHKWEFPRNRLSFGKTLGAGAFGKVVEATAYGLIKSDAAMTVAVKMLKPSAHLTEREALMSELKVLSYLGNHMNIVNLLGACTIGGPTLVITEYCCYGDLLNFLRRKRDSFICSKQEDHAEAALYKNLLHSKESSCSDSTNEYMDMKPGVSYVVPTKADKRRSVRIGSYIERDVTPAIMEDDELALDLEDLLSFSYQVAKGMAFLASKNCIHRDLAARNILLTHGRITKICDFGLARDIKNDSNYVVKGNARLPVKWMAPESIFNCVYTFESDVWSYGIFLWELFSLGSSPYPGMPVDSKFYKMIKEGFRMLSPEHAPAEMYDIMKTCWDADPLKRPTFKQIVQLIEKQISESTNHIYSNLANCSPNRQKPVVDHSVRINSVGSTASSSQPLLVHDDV

| SMILES | inhibition [1] [%] | EC50 [2] [nM] | inhibition [3] [%] | inhibition [4] [%] | inhibition [5] [%] | inhibition [6] [%] | Ki [7] [nM] | inhibition [8] [%] | inhibition [9] [%] | inhibition [10] [%] | inhibition [11] [%] | inhibition [12] [%] | inhibition [13] [%] | inhibition [14] [%] | inhibition [15] [%] | inhibition [16] [%] |
| --- | --- | --- | --- | --- | --- | --- | --- | --- | --- | --- | --- | --- | --- | --- | --- | --- |
| O=C(NCCN1CCOCC1)c1cn2cc(-c3cccc4[nH]ncc34)nc(N3CCOCC3)c2n1 | < 50 | 452 | < 50 | < 50 | < 50 | < 50 | > 500 | < 50 | < 50 | 50 | < 50 | 50 | < 50 | < 50 | 50 | < 50 |
| CNC(=O)c1cn2cc(-c3cccc4[nH]ncc34)nc(N3CCOCC3)c2n1 | < 50 | 600 | < 50 | < 50 | < 50 | < 50 | > 500 | < 50 | < 50 | 50 | < 50 | 50 | < 50 | < 50 | 50 | < 50 |
| CN(C)CCCNC(=O)c1cn2cc(-c3cccc4[nH]ncc34)nc(N3CCOCC3)c2n1 | < 50 | 429 | < 50 | < 50 | < 50 | < 50 | > 500 | < 50 | < 50 | 50 | < 50 | 50 | < 50 | < 50 | 50 | < 50 |
| COCCCNC(=O)c1cn2cc(-c3cccc4[nH]ncc34)nc(N3CCOCC3)c2n1 | < 50 | 114 | < 50 | < 50 | < 50 | < 50 | > 500 | < 50 | < 50 | 50 | < 50 | 50 | < 50 | < 50 | 50 | < 50 |

Other lines, results leading:

| inhibition [1] [%] | EC50 [2] [nM] | inhibition [3] [%] | inhibition [4] [%] | inhibition [5] [%] | inhibition [6] [%] | Ki [7] [nM] | inhibition [8] [%] | inhibition [9] [%] | inhibition [10] [%] | inhibition [11] [%] | inhibition [12] [%] | inhibition [13] [%] | inhibition [14] [%] | inhibition [15] [%] | inhibition [16] [%] | SMILES |
| --- | --- | --- | --- | --- | --- | --- | --- | --- | --- | --- | --- | --- | --- | --- | --- | --- |
| < 50 | 203 | < 50 | < 50 | < 50 | < 50 | > 500 | < 50 | < 50 | 50 | < 50 | 50 | < 50 | < 50 | 50 | < 50 | CS(=O)(=O)N1CCN(Cc2cn3c(C#N)c(-c4cccc5[nH]ncc45)nc(N4CCOCC4)c3n2)CC1 |
| < 50 | 495 | < 50 | < 50 | < 50 | < 50 | > 500 | < 50 | < 50 | 50 | < 50 | 50 | < 50 | < 50 | 50 | < 50 | CS(=O)(=O)N1CCN(Cc2cn3c(Cl)c(-c4cccc5[nH]ncc45)nc(N4CCOCC4)c3n2)CC1 |
| < 50 |  | < 50 | < 50 | < 50 | < 50 | > 500 | < 50 | < 50 | < 50 | < 50 | 50 | < 50 | < 50 | 50 | < 50 | CS(=O)(=O)N1CCN(Cc2cn3cc(-c4cccc5[nH]ncc45)nc(N4CCOCC4)c3n2)CC1 |
| < 50 | 208 | < 50 | < 50 | < 50 | < 50 | > 500 | < 50 | < 50 | 50 | < 50 | 50 | < 50 | < 50 | 50 | < 50 | CS(=O)(=O)N1CCN(Cc2nc3c(N4CCOCC4)nc(-c4cccc5[nH]ncc45)cn3c2Br)CC1 |
